Source: PubChem (Broad Institute)
SR-BI HDL uptake – inhibitors of SR-BI mediated HDL lipid uptake, primary screen, ldlA[mSR-BI] cells, fluorescence, single point; Scavenger receptor class B member 1 (Mus musculus), Q61009; ldlA[mSR-BI] CHO cells, DiI-HDL uptake fluorescence, 3 h; inhibition, % at 12.5 µM; 0.96% of 320,000 active; AID 488896, 2010;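 active means mean replicate inhibition of at least 70% and a set share of replicates each scoring 70 or more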
Target sequence (Q61009 whole entry, looked up): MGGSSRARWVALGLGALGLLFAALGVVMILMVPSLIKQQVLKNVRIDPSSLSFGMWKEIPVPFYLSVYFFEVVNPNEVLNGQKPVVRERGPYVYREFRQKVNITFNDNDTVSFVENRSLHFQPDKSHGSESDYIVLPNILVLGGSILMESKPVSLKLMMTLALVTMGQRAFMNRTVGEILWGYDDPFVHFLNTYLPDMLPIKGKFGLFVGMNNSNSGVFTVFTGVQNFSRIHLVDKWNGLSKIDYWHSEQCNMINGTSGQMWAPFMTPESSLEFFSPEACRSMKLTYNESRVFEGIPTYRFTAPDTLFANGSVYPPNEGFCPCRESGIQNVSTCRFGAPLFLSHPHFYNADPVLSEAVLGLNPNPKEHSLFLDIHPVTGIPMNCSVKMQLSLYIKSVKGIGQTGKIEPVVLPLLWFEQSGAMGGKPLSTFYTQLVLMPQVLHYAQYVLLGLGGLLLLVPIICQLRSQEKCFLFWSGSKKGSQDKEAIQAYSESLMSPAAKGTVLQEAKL
CDK5 p35 inh – inhibitors of human CDK5/p35 kinase, primary screen, biochemical, single concentration. Recombinant CDK5/p35, ADP-Glo luminescence, 60 min. inhibition, % at 10 µM. 0.01% of 330,000 active;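 active means highest replicate inhibition of at least 50% and at least 75% of replicates reaching 50%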
SR-BI uptake up – activators of SR-BI mediated DiI-HDL uptake, primary screen, ldlA[mSR-BI] CHO cells, DiI fluorescence | 3 h; 100 = double the neutral-control signal | activation, % at 12.5 µM | 0.096% of 320,000 active;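 active means mean replicate activation of at least 60% and every replicate at or above 60%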
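system = CHO ldlA[mSR-BI] cells, LDL receptor-null, SR-BI overexpressing | medium = Ham's F12 with 0.5% BSA, HEPES 25 mM, pH 7.4 | probe or stimulus = DiI-HDL 10 µg/mL | compound dosing = single-point compound dose | incubation = compound exposure 3 h, 37 °C | technique = DiI fluorescence, bottom read | read-out = cell-associated DiI fluorescence as measure of HDL uptake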
NSD2 HMT inh – NSD2 histone methyltransferase inhibitors, primary screen, biochemical, AlphaScreen, single concentration, set 2; NSD2 peptide methylation, 120 min; 0.54% of 310,000 active; Histone-lysine N-methyltransferase NSD2 (Homo sapiens), O96028; inhibition, % at 12.5 µM
dFosB activator – activators of delta FosB homodimer, primary screen, biochemical, fluorescence polarization, TAMRA-CDK5 oligo, single point; purified delta FosB; percent of positive-control signal above neutral wells; activation, % at 25 µM; 0.99% of 340,000 active; AID 493131, 2011;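 active means mean activation above about 17%, with every replicate also reaching it, limit read from the data, passing the limit was not always enough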
Dyrk1A ADPGlo – rat Dyrk1A kinase inhibitors, primary screen, biochemical, single point, plate reader | 0.43% of 310,000 active | AID 504441, 2011 | ADP-Glo luminescence, NFATc1 peptide | inhibition, % at 12.5 µM
Of the large screens only hits and unclear results are named; the others gave an inactive call. A selection: hits, their analogues and other compounds. The true share with any hit is near 2.5%. Unless noted, no stated cut-off is given here; in the data, active means inhibition above about 50%; inactive means the rest.

COC(=O)/C(=C\Nc1ccc(OC)cc1)NC(=O)c1ccc(Cl)cc1Cl	none (no result: NSD2 HMT inh)
COc1cc(C=Nn2c(-c3cc(C)[nH]n3)n[nH]c2=S)cc(Br)c1O	none (no result: SR-BI HDL uptake, CDK5 p35 inh, SR-BI uptake up, dFosB activator, Dyrk1A ADPGlo)
CC(C)(C)C(=O)Nc1ccnn1C1CCN(C(=O)c2cccc(Cl)c2)CC1	none
CCN(CC(=O)N1CCC(C(N)=O)CC1)S(=O)(=O)c1cc(Cl)ccc1Cl	none
C/C(=N\NC(=O)c1ccccc1)c1c(C)[nH]n(-c2ccccc2)c1=O	SR-BI HDL uptake 126
CCN(CC)S(=O)(=O)c1ccc(Cl)c(NC(=S)NC(=O)C2CCCC2)c1	SR-BI HDL uptake 71.1
CN1CCN(C(=O)/C(=C/c2cn(S(=O)(=O)N(C)C)c3ccccc23)NC(=O)c2ccccc2F)CC1	none
CCOc1cc(C(=O)NN=C2CCCC2)cc(OCC)c1OCC	none
CCCn1ncc(CN2CCN(CCc3ccccc3)C(CCO)C2)c1C (centres undefined)	none
COc1cc(OC)c(C(=O)Nc2cc(Cl)ccc2-n2cncn2)cc1OC	SR-BI HDL uptake 80.9
O=C(Nc1ccc(F)cc1)Nc1ccccc1F	none
Cc1cc2cc(CN(Cc3ccc4c(c3)OCO4)C(=O)c3cnccn3)c3nnnn3c2cc1C	none
CCN(CC)CCC(=O)Nc1cccc2c1C(=O)c1ccccc1C2=O	dFosB activator 35
CCC(C)[C@H]1CNCCN1CC1(c2ccccc2)CC1 (some centres undefined)	none (no result: NSD2 HMT inh)
CON/C=C(\C=Nc1ccc(Cl)cc1)c1ncc(C(F)(F)F)cc1Cl	SR-BI HDL uptake 73
CC(=O)N1CCN(C(=O)CN2C(=O)CC(C)(C)S(=O)(=O)c3ccccc32)CC1	none (no result: SR-BI HDL uptake, CDK5 p35 inh, SR-BI uptake up, dFosB activator, Dyrk1A ADPGlo)
CCOc1ccc(-c2c(C(=O)N/N=C/c3ccc(OC(C)C)cc3)nnn2-c2nonc2N)cc1	SR-BI HDL uptake 76.7
CCC1=NN(C(=O)c2ccc(Br)cc2)C(O)(c2ccc(C)cc2)C1 (centres undefined)	none
CN(C)CCCN(C(=O)COc1ccc(Cl)cc1)c1nc2cc3c(cc2s1)OCO3	dFosB activator 39
Cc1n[nH]c(C)c1S(=O)(=O)N1CCN(S(=O)(=O)c2cccc(F)c2)CC1	none
CCOC(=O)c1c(C)n(-c2ccc(C)cc2)c2c(C(C(C)=O)C(=O)O)c(Br)c(O)c(O)c12 (centres undefined)	none
Cc1cc(=O)[nH]c(NN=Cc2c(Cl)cccc2Cl)n1	none
O=c1c2ccccc2c(C=Nc2ccc(O)cc2)c(O)n1-c1nccs1	none (no result: SR-BI HDL uptake, CDK5 p35 inh, SR-BI uptake up, dFosB activator, Dyrk1A ADPGlo)
CN(C)CCOC(=O)c1ccc2[nH]c3c(c2c1)CSCC3	dFosB activator 28 (no result: SR-BI HDL uptake, SR-BI uptake up)
CSc1cnn(CCC#N)c(=O)n1	none (no result: SR-BI HDL uptake, CDK5 p35 inh, SR-BI uptake up, dFosB activator, Dyrk1A ADPGlo)
CC1CCCC(C)N1C(=O)COc1ccc(C(=O)Nc2ccccc2N2CCOCC2)cc1 (centres undefined)	SR-BI HDL uptake 82
CCOC(=O)c1c(NC(=O)/C=C/C(=O)O)sc(C)c1-c1ccc(C(C)(C)C)cc1	NSD2 HMT inh 69
CCOc1ccc(NC(=O)CS(=O)CC(=O)NC2CCCc3ccccc32)cc1 (centres undefined)	SR-BI HDL uptake 74
Cc1ccc(C2(c3noc(CN(C)Cc4cnn(C)c4)n3)CCCC2)cc1	SR-BI uptake up 122
COC(=O)c1c(NC(=O)c2ccccc2)sc2c1CC(C)(C)OC2	SR-BI HDL uptake 73
COCCN(C(=O)COC(=O)COc1ccc(Cl)c(C)c1)c1c(N)n(Cc2ccccc2)c(=O)[nH]c1=O	none
Cc1ccc2sc(N(CCCN(C)C)C(=O)c3ccc(S(=O)(=O)N4CCc5ccccc5C4)cc3)nc2c1C	dFosB activator 38.1
CCOc1cc(N(CC)CC)ccc1/C=C(/C#N)c1nc2ccccc2[nH]1	SR-BI HDL uptake 109
CN(C)S(=O)(=O)c1ccc(Cl)c(C(=O)OCC(=O)NC(=O)c2cccn2C)c1	SR-BI HDL uptake 72
S=C(NCc1ccc(Cl)cc1)Nc1ccncc1	none
COc1ccc(Br)cc1/C=N/NC(=O)c1ccc(OC)c(OC)c1	SR-BI HDL uptake 92
COc1ccc2c(c1)OC[C@H]1[C@H]2N2C(=O)c3cc(OC)ccc3NC(=O)[C@@]2(C)[C@H]1c1ccccc1	SR-BI HDL uptake 73 (no result: NSD2 HMT inh)
COc1ccc(CC(=O)OCC(=O)NCc2ccccc2Cl)cc1OC	SR-BI uptake up 80
